Measurements: PMC3701955 (Bioorganic & medicinal chemistry, 2012)
Where two headings read alike, the source gives them in different places.

Legend:
human OTR = target: T1, human OTR (Homo sapiens, UniProt P30559); type: binding; conditions: human receptors
T1 sequence (P30559 1-389): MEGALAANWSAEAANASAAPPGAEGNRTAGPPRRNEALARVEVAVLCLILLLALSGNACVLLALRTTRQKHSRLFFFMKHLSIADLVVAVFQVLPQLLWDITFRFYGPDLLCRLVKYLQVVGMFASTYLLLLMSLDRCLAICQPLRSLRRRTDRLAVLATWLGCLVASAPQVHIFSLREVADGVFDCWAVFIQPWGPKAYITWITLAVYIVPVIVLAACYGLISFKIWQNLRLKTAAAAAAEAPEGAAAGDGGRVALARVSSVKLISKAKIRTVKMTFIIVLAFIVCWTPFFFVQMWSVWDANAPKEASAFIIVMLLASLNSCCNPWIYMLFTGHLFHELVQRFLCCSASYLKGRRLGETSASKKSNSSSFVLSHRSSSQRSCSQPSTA

rodent OTR = conditions: prairie vole brain sections
[1] = type: in vivo; conditions: female Sprague–Dawley rats, iv; for Biodistribution of radioactivity in brain region, Amygdala / Biodistribution of radioactivity in brain region, Basal Hypothalamus / Biodistribution of radioactivity in brain region, Cerebellum / Biodistribution of radioactivity in brain region, Remaining Brain / Biodistribution of radioactivity, Blood / Biodistribution of radioactivity, Heart / Biodistribution of radioactivity, Kidney / Biodistribution of radioactivity, Liver / Biodistribution of radioactivity, Lung / Biodistribution of radioactivity, Muscle / Biodistribution of radioactivity, Uterus / Biodistribution of radioactivity in brain region, Dorsal Striatum / Biodistribution of radioactivity, Brain: mean ± SD; for Biodistribution of radioactivity, Brain: total brain
OTR and V1aR = experiment: Receptor autoradiography with the radioligand on prairie vole brain slices; type: binding; conditions: 70 pM radioligand
In short: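 Prairie vole brains were cut at 20 μm from prefrontal cortex through nucleus accumbens and ventral pallidum, stored at −80 °C, and thawed. Sections were dipped in 0.1% paraformaldehyde/PBS pH 7.4 and rinsed in 50 mM Tris pH 7.4. They were incubated 1 h with 70 pM radioiodinated test compound without competitor, then washed in 50 mM Tris + 2% MgCl2 pH 7.4, air-dried, and exposed to film 72 h. Six animals per study.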

For `CS(=O)(=O)N1CCC(Oc2ccc(CC(=O)N3CCC(N4C(=O)CCc5ccccc54)CC3)c(OC/C=C/I)c2)CC1` [Compound 1, (E)-1-(1-(2-(2-(3-Iodoallyloxy)-4-(1-(methylsulfonyl)piperidin-4-yloxy)phenyl)acetyl)piperidin-4-yl)-3,4-dihydroquinolin-2(1H)-one], which “potency for the human OTR over V1aR” value (human OTR) is on record?
Its value is 79 fold.

For `COc1cc(OC2CCN(S(C)(=O)=O)CC2)ccc1CC(=O)N1CCC(N2C(=O)CCc3ccccc32)CC1` [Compound 4, 1-(1-(2-(2-Methoxy-4-((1-(methylsulfonyl)piperidin-4-yl)oxy)phenyl)acetyl)piperidin-4-yl)-3,4-dihydroquinolin-2(1H)-one], which “selectivity for the rodent OTR over V1aR” value (rodent OTR) is on record?
Its value is “four times more selective”.

For `CS(=O)(=O)N1CCC(Oc2ccc(CC(=O)N3CCC(N4C(=O)CCc5ccccc54)CC3)c(OC/C=C/[125I])c2)CC1` [[^125I]1, (E)-1-(1-(2-(2-(3-[125I]Iodoallyloxy)-4-(1-(methylsulfonyl)piperidin-4-yloxy)phenyl)acetyl)piperidin-4-yl)-3,4-dihy droquinolin-2(1H)-one], which “in vivo stability of the radiolabel (thyroid / bone uptake over time)” value [1] is on record?
The value was “broken down readily in vivo at the iodine position”.

And the “Biodistribution of radioactivity in brain region, Amygdala” value (“Biodistribution … Amygdala” below) ([1]; 15 min)?
Its value is 0.09 ± 0.02 %ID/g.

And the “Biodistribution of radioactivity in brain region, Basal Hypothalamus” value (“Biodistribution … Basal Hypothalamus” for short) ([1]; 15 min)?
Its value is 0.08 ± 0.01 %ID/g.

What about the “Biodistribution of radioactivity in brain region, Cerebellum” value ([1]; 15 min) of the same compound?
The value was 0.08 ± 0.01 %ID/g.

And the “Biodistribution of radioactivity in brain region, Remaining Brain” value ([1]; 15 min)?
Its value is 0.07 ± 0.01 %ID/g.

And the “Biodistribution of radioactivity, Blood” value ([1]; 15 min)?
Its value is 0.58 ± 0.51 %ID/g.

And the “Biodistribution of radioactivity, Heart” value ([1]; 15 min)?
Its value is 0.82 ± 0.70 %ID/g.

And the “Biodistribution of radioactivity, Kidney” value ([1]; 15 min)?
Its value is 0.96 ± 0.84 %ID/g.

And the “Biodistribution of radioactivity, Liver” value ([1]; 15 min)?
The value was 5.67 ± 5.08 %ID/g.

And the “Biodistribution of radioactivity, Lung” value ([1]; 15 min)?
The value was 1.86 ± 1.60 %ID/g.

And the “Biodistribution of radioactivity, Muscle” value ([1]; 15 min)?
Its value is 0.28 ± 0.24 %ID/g.

What about the “Biodistribution of radioactivity, Uterus” value ([1]; 15 min) of the same compound?
The value was 0.43 ± 0.38 %ID/g.

And the “Biodistribution … Amygdala” value ([1]; 30 min)?
Its value is 0.07 ± 0.03 %ID/g.

What about the “Biodistribution … Basal Hypothalamus” value ([1]; 30 min) of the same compound?
The value was 0.06 ± 0.01 %ID/g.

And the “Biodistribution of radioactivity, Blood” value ([1]; 30 min)?
Its value is 0.58 ± 0.07 %ID/g.

And the “Biodistribution of radioactivity, Heart” value ([1]; 30 min)?
The value was 0.61 ± 0.18 %ID/g.

And the “Biodistribution of radioactivity, Kidney” value ([1]; 30 min)?
The value was 0.75 ± 0.07 %ID/g.

What about the “Biodistribution of radioactivity, Liver” value ([1]; 30 min) of the same compound?
Its value is 3.90 ± 0.15 %ID/g.

And the “Biodistribution of radioactivity, Lung” value ([1]; 30 min)?
Its value is 1.41 ± 0.72 %ID/g.

What about the “Biodistribution of radioactivity, Muscle” value ([1]; 30 min) of the same compound?
Its value is 0.26 ± 0.02 %ID/g.

And the “Biodistribution of radioactivity, Uterus” value ([1]; 30 min)?
The value was 0.41 ± 0.07 %ID/g.

And the “Biodistribution … Amygdala” value ([1]; 60 min)?
The value was 0.09 ± 0.02 %ID/g.

And the “Biodistribution … Basal Hypothalamus” value ([1]; 60 min)?
Its value is 0.06 ± 0.01 %ID/g.

And the “Biodistribution of radioactivity in brain region, Dorsal Striatum” value ([1]; 60 min)?
The value was 0.04 ± 0.01 %ID/g.

What about the “Biodistribution of radioactivity, Blood” value ([1]; 60 min) of the same compound?
Its value is 0.55 ± 0.27 %ID/g.

And the “Biodistribution of radioactivity, Heart” value ([1]; 60 min)?
Its value is 0.54 ± 0.28 %ID/g.

What about the “Biodistribution of radioactivity, Kidney” value ([1]; 60 min) of the same compound?
The value was 0.69 ± 0.30 %ID/g.

And the “Biodistribution of radioactivity, Liver” value ([1]; 60 min)?
Its value is 3.09 ± 1.34 %ID/g.

What about the “Biodistribution of radioactivity, Lung” value ([1]; 60 min) of the same compound?
Its value is 1.45 ± 1.04 %ID/g.

What about the “Biodistribution of radioactivity, Muscle” value ([1]; 60 min) of the same compound?
The value was 0.23 ± 0.11 %ID/g.

What about the “Biodistribution of radioactivity, Uterus” value ([1]; 60 min) of the same compound?
Its value is 0.45 ± 0.23 %ID/g.

And the “Biodistribution of radioactivity, Brain” value ([1]; 60 min)?
Its value is 0.04 ± 0.02 %ID/g.

What about the “Biodistribution … Amygdala” value ([1]; 120 min) of the same compound?
Its value is 0.06 ± 0.01 %ID/g.

What about the “Biodistribution of radioactivity in brain region, Cerebellum” value ([1]; 120 min) of the same compound?
Its value is 0.03 ± 0.01 %ID/g.

And the “Biodistribution of radioactivity in brain region, Dorsal Striatum” value ([1]; 120 min)?
Its value is 0.03 ± 0.01 %ID/g.

What about the “Biodistribution of radioactivity in brain region, Remaining Brain” value ([1]; 120 min) of the same compound?
Its value is 0.03 ± 0.01 %ID/g.

And the “Biodistribution of radioactivity, Blood” value ([1]; 120 min)?
The value was 0.38 ± 0.14 %ID/g.

What about the “Biodistribution of radioactivity, Heart” value ([1]; 120 min) of the same compound?
Its value is 0.38 ± 0.06 %ID/g.

What about the “Biodistribution of radioactivity, Kidney” value ([1]; 120 min) of the same compound?
Its value is 0.42 ± 0.10 %ID/g.

What about the “Biodistribution of radioactivity, Liver” value ([1]; 120 min) of the same compound?
The value was 1.81 ± 0.30 %ID/g.

And the “Biodistribution of radioactivity, Muscle” value ([1]; 120 min)?
Its value is 0.14 ± 0.03 %ID/g.

What about the “Biodistribution of radioactivity, Uterus” value ([1]; 120 min) of the same compound?
Its value is 0.30 ± 0.10 %ID/g.

And the “Biodistribution of radioactivity, Brain” value ([1]; 120 min)?
Its value is 0.02 ± 0.01 %ID/g.

What about the “autoradiographic binding to brain regions” value (OTR and V1aR) of the same compound?
Its value is “bind to receptors in the NAcc and VP”.
